As usually defined, the IC50 is the concentration needed to halve the response being measured. In general, Inhibition refers to the percentage by which the read-out fell short of the control. A low value points to a response near the control.

One test has as its target Histone deacetylase 1 (Homo sapiens, UniProt Q13547). The test is described as follows: Inhibitory activity on partially purified recombinant human Histone deacetylase 1 (HDAC-1).
A short description of test [1]: The relative effective concentration to induce same level of histone H4 acetylation of human T24 cells by MS-275 at 1 uM. It is filed as functional, T-24.
The subject of a further test is NCI-H446. The test is described as follows: Inhibitory concentration against lung H446 cell line. It is filed as functional, cell-based. As to conditions: Homo sapiens. The gist of the method:
(§1)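 MTT assay: cells exposed to a range of compound concentrations for 72 h at 37 °C, 5% CO2. MTT added at 0.5 mg/mL final for 4 h, then solubilized with DMF/SDS buffer (pH 4.7) overnight; absorbance at 570 with 630 reference. OD converted to cell numbers via a standard growth curve.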

Another test relates to MCF7. The test is described as follows: Inhibitory concentration against breast MCF-7 cell line. It is filed as functional, cell-based. As to conditions: Homo sapiens. The gist of the method: as §1
The subject of another test is SW48. The test is described as follows: Inhibitory concentration against colon SW48 cell line. The settings on record: Homo sapiens. It is filed as functional, cell-based. The gist of the method: as §1
The test system of test [2] is Fibroblast MRHF cell line. The test is described as follows: Inhibitory concentration against normal fibroblast MRHF cell line. It is filed as functional, cell-based. The settings on record: Homo sapiens. The gist of the method:
as §1

A further test deals with A549. The test is described as follows: Inhibitory concentration against lung A549 cell line. It is filed as functional, cell-based. As to conditions: Homo sapiens. The gist of the method: as §1
In a further test the test system is HMEC. The test is described as follows: Inhibitory concentration against normal epithelial HMEC cell line. It is filed as functional, cell-based. The settings on record: Homo sapiens. The gist of the method:
as §1

The subject of a further test is T-24. The test is described as follows: Inhibitory concentration against bladder T24 cell line. It is filed as functional, cell-based. The settings on record: Homo sapiens. The gist of the method:
as §1

The subject of test [3] is HCT-116. The test is described as follows: Inhibitory concentration against colon HCT116 cell line. It is filed as functional, cell-based. As to conditions: Homo sapiens. The gist of the method: as §1
In the next test the test system is MDA-MB-231. The test is described as follows: Inhibitory concentration against breast MDA-MB-231 cell line. It is filed as functional, cell-based. The settings on record: Homo sapiens. The gist of the method:
as §1

Another test concerns DU-145. The test is described as follows: Inhibitory concentration against prostate DU145 cell line. It is filed as functional, cell-based. The settings on record: Homo sapiens. The gist of the method:
as §1

Test [4] concerns HCT-116. The test is described as follows: In vivo percent inhibitory activity of intraperitoneally administered compound (40 mg/kg/day) against mice […] with HCT116 tumor. It is filed as functional, Homo sapiens. The gist of the method:
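CD1 nude mice (18–22 g) implanted with 30 mg fragments of serially passaged A549 or HCT116 tumor; randomized at ~100 mm3 mean tumor volume, six per group. Daily intraperitoneal dosing (7 days/week) for 21 days, compound dissolved in DMSO; vehicle-only controls. Body weight and tumor volume monitored three times weekly; percent tumor growth inhibition versus vehicle.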

Sequence of Histone deacetylase 1 (Q13547 whole entry): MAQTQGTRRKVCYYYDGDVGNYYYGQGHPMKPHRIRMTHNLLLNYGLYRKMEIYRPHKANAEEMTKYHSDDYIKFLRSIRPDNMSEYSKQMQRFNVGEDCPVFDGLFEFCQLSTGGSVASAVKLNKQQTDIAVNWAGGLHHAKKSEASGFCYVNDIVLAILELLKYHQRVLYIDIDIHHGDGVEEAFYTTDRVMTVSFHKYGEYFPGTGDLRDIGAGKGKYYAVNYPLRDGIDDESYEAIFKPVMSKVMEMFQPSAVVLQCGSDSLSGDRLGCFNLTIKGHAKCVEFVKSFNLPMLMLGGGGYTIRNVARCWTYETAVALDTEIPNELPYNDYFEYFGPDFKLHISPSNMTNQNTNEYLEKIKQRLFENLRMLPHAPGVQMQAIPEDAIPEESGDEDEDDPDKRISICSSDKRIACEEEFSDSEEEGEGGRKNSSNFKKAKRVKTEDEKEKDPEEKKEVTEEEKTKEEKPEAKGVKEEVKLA

Turning to `O=C(/C=C/c1ccc(NS(=O)(=O)c2cccc3oc4ccccc4c23)cc1)NO`, at Histone deacetylase 1, the IC50 amounted to 0.04 µM. Besides, the EC in test [1] was 1 µM.

Turning to `O=C(/C=C/c1ccc(NS(=O)(=O)c2cccc3cccnc23)cc1)NO`, the EC in test [1] came out at 25 µM.

For the molecule `COc1ccc(NS(=O)(=O)c2ccc(/C=C/C(=O)NO)cc2)cc1OC`, the IC50 on Histone deacetylase 1 worked out at 0.05 µM.

On to `O=C(/C=C/c1ccc(NS(=O)(=O)c2ccc(-c3ccccc3)cc2)cc1)NO`, for which, in [1], the EC is 1 µM.

Turning to `Cc1ccc(NS(=O)(=O)c2ccc(/C=C/C(=O)NO)cc2)cc1`, the IC50 at Histone deacetylase 1 came to 0.2 µM. In [1], this molecule had an EC of 1 µM.

In the case of `CC(/C=C/C(=O)NO)=C\[C@@H](C)C(=O)c1ccc(N(C)C)cc1` [TRICHOSTATIN], the IC50 in the test on NCI-H446 amounted to 1.5 µM; with MCF7, 10 µM; with SW48, 5 µM; in test [2], 36 µM; in the test on A549, 4.5 µM; with HMEC, 32 µM. For the same molecule, the IC50 was determined as 4 µM with T-24, 0.9 µM with HCT-116 [3], 3.5 µM with MDA-MB-231 and 3.5 µM in the test with DU-145.

In turn, `COc1ccc(S(=O)(=O)Nc2ccc(/C=C/C(=O)NO)cc2)cc1` showed an EC in [1] of 5 µM.

In test [1], `O=C(/C=C/c1ccc(S(=O)(=O)Nc2ccc(-c3ccccc3)cc2)cc1)NO` came in with an EC of 1 µM.

Consider `Nc1ccccc1NC(=O)/C=C/C#Cc1ccc(NS(=O)(=O)c2ccccc2)cc1`, for which the concentration for half-maximal inhibition (IC50) at Histone deacetylase 1 stood at 5 µM.

Regarding `Cc1ccc(S(=O)(=O)Nc2ccc(/C=C/C(=O)Nc3ccccc3N)cc2)cc1`, the concentration for half-maximal inhibition (IC50) in the test with NCI-H446 was 1 µM; in the test with MCF7, 6 µM; with SW48, 10 µM; in test [2], more than 37 µM; with A549 it was 8 µM; in the test on HMEC, more than 37 µM. The IC50 in the test with T-24 is 8 µM; in the test on HCT-116 [3] it was 4 µM; in the test on MDA-MB-231, 2 µM; in the test with DU-145 it was 2 µM. The Inhibition with HCT-116 [4] was 55%.

In test [1], `O=C(/C=C/c1ccc(NS(=O)(=O)c2cccc3ccccc23)cc1)NO` came in with an EC of 5 µM.

As to `CN(C)c1cccc2c(S(=O)(=O)Nc3ccc(/C=C/C(=O)NO)cc3)cccc12`, on Histone deacetylase 1, the IC50 stood at 0.2 µM. This molecule also had an EC in test [1] of 5 µM.

With `Nc1ccccc1NC(=O)/C=C/c1ccc(S(=O)(=O)Nc2ccc(-c3ccccc3)cc2)cc1`, the IC50 at Histone deacetylase 1 turned out to be 1 µM. The molecule further had an EC in [1] of 5 µM.

On to `COc1ccc(S(=O)(=O)Nc2ccc(/C=C/C(=O)NO)cc2)cc1OC`, for which the concentration for half-maximal inhibition (IC50) turned out to be 0.4 µM in the test with NCI-H446; 1.5 µM in the test on MCF7; 0.8 µM in the test with SW48; 5 µM in test [2]; 2 µM in the test with A549; 20 µM in the test on HMEC. The IC50 in the test on T-24 turned out to be 2 µM; in the test with HCT-116 [3] it was 0.2 µM; in the test on MDA-MB-231 it was 0.7 µM; with DU-145 it was 0.75 µM. Moreover, the EC in test [1] is 1 µM.

With `Nc1ccccc1NC(=O)/C=C/c1ccc(NS(=O)(=O)c2cccc3ccccc23)cc1`, the IC50 at Histone deacetylase 1 was found to be 3 µM. The molecule further had an EC in [1] of 10 µM.

On to `O=C(O)/C=C/c1ccc(NS(=O)(=O)c2ccc(-c3ccccc3)cc2)cc1`, for which, at Histone deacetylase 1, the concentration for half-maximal inhibition (IC50) is more than 25 µM.

Take `COc1ccc(S(=O)(=O)Nc2ccc(/C=C/C(=O)Nc3ccccc3N)cc2)cc1`: the half-maximal inhibitory concentration (IC50) in the test with NCI-H446 turned out to be 2 µM; with MCF7, 8 µM; in the test with SW48, 4 µM; with A549 it was 10 µM; at Histone deacetylase 1 it was 1 µM; with HMEC, 38 µM. In addition, the IC50 with T-24 worked out at 8 µM; with HCT-116 [3], 2.5 µM; in the test on MDA-MB-231 it was 6 µM; in the test with DU-145, 5 µM. Besides, the EC in test [1] was 1 µM.

Consider `O=C(/C=C/C#Cc1cccc(NS(=O)(=O)c2ccccc2)c1)NO` [OXAMFLATIN], for which the 50% inhibitory concentration (IC50) at Histone deacetylase 1 turned out to be 0.1 µM.

For `Nc1ccccc1NC(=O)/C=C/c1ccc(NS(=O)(=O)c2cccc3oc4ccccc4c23)cc1`, the half-maximal inhibitory concentration (IC50) at Histone deacetylase 1 is 0.4 µM. Besides, the EC in [1] came to 10 µM.

Turning to `Nc1ccccc1NC(=O)/C=C/c1ccc(NS(=O)(=O)c2ccc(-c3ccccc3)cc2)cc1`, the half-maximal inhibitory concentration (IC50) in the test with NCI-H446 is 8 µM; in the test with MCF7, 29 µM; in the test with SW48, 30 µM; in test [2], more than 25 µM; with A549 it was 18 µM; in the test on HMEC, more than 36 µM. The IC50 was more than 36 µM in the test on T-24, 15 µM in the test with HCT-116 [3], 18 µM in the test with MDA-MB-231 and 15 µM in the test with DU-145. The EC in test [1] was 15 µM.

For the molecule `COc1ccc(NC(=O)Nc2ccc(/C=C/C(=O)NO)cc2)cc1OC`, the half-inhibitory concentration (IC50) on Histone deacetylase 1 came out at 1 µM. In addition, the EC in test [1] is more than 25 µM.

`Cc1ccc(NS(=O)(=O)c2ccc(/C=C/C(=O)Nc3ccccc3N)cc2)cc1`: the IC50 with NCI-H446 came to 2 µM; in the test with MCF7, 11.5 µM; with SW48 it was 6.5 µM; in [2] it was 34 µM; with A549 it was 9.5 µM; at Histone deacetylase 1, 2 µM. Further, the IC50 in the test on HMEC was more than 41 µM; in the test with T-24, 6.5 µM; in the test on HCT-116 [3], 3.5 µM; with MDA-MB-231, 9 µM; in the test with DU-145, 7 µM. In addition, in the test with HCT-116 [4], the Inhibition was 37%.

For `Nc1ccccc1NC(=O)c1ccc(CNC(=O)OCc2cccnc2)cc1` [ENTINOSTAT], the IC50 is 1 µM in the test on NCI-H446; 5 µM in the test on MCF7; 5 µM in the test on SW48; more than 37 µM in test [2]; 8 µM in the test with A549; more than 37 µM with HMEC. In addition, the half-inhibitory concentration (IC50) in the test with T-24 was 2.5 µM; with HCT-116 [3] it was 0.6 µM; in the test with MDA-MB-231, 3 µM; in the test with DU-145, 1 µM.

`Cc1ccc(S(=O)(=O)Nc2ccc(/C=C/C(=O)NO)cc2)cc1` gave an EC in test [1] of 10 µM.

Take `COc1ccc(NS(=O)(=O)c2ccc(/C=C/C(=O)Nc3ccccc3N)cc2)cc1OC`: the IC50 on Histone deacetylase 1 was found to be 3 µM.

Values taken from ChEMBL document CHEMBL1145775, “Development of potential antitumor agents. Synthesis and biological evaluation of a new set of sulfonamide derivatives as histone deacetylase inhibitors” (J Med Chem, 2003).
